Assay results of several laboratories.
LDHA: L-lactate dehydrogenase A chain (LDHA, Homo sapiens, UniProt P00338)
PTPN1: Tyrosine-protein phosphatase non-receptor type 1 (PTPN1, Homo sapiens, UniProt P18031)
Acetylcholinesterase: Acetylcholinesterase (Bos taurus, UniProt P23795)
Integrin alpha-V/beta-3: Integrin alpha-V/beta-3 (Homo sapiens, UniProt P05106+P06756)
MAOA: Amine oxidase [flavin-containing] A (MAOA, Homo sapiens, UniProt P21397)
GSR: Glutathione reductase, mitochondrial (GSR, Homo sapiens, UniProt P00390)

| SMILES | target | observed | action | technique | pH | IC50 [µM] |
| --- | --- | --- | --- | --- | --- | --- |
| COc1c(O[C@@H]2O[C@H](CO)[C@@H](O)[C@H](O)[C@H]2O)cc2oc(-c3ccc(O)cc3)cc(=O)c2c1O | LDHA | enzyme activity | inhibitor | – | pH 7.4 | 210 |
| COc1ccc(N2CCN(C(c3cccs3)C(C)NC(=O)C(=O)NCc3ccco3)CC2)cc1 (centres unmarked) | PTPN1 | enzyme activity | inhibitor | absorbance | pH 7 | 14.4 |
| Nc1ncnc2c1ncn2[C@@H]1O[C@H](COP(=O)(O)OP(=O)(O)OP(=O)(O)O)[C@@H](O)[C@H]1O | Nucleotide-binding oligomerization domain-containing protein 1 (NOD1, Homo sapiens, UniProt Q9Y239) | ligand displacement | – | FP | – | ~0.015 |
| CNC(=O)Oc1ccccc1OC(C)C | Acetylcholinesterase | enzyme activity | inhibitor | Ellman | – | 1.83 |
| CC[C@H](C)[C@@H]([C@@H](CC(=O)N1CCC[C@H]1[C@H](OC)[C@@H](C)C(=O)N[C@@H](Cc1ccccc1)C(=O)O)OC)N(C)C(=O)[C@@H](NC(=O)[C@H](C(C)C)N(C)C(=O)OCc1ccc(NC(=O)[C@H](C)NC(=O)[C@@H](NC(=O)CCc2cn(CCOCCOCCOCCOCC(=O)NCc3ccc(CN4C(=O)[C@H]5CC(=O)N[C@H](C(=O)O)CC(=O)NCC(=O)N[C@@H](CCCNC(=N)N)C(=O)NC[C@H]4C(=O)N5)cc3)nn2)C(C)C)cc1)C(C)C | Integrin alpha-V/beta-3 | ligand displacement | – | – | – | 0.0439 |
| Cc1ccc2nc(N3C(=O)C(O)=C(C(=O)OC(C)(C)C)C3c3ccc(-c4ccc(Cl)cc4)o3)sc2c1 (centres unmarked) | UDP-N-acetylglucosamine 1-carboxyvinyltransferase (murA, Escherichia coli K-12, UniProt P0A749) | enzyme activity | inhibitor | – | – | 4.5 |
| C#CCN(C)c1nc(NCCCCC2CCN(Cc3ccccc3)CC2)c(C#N)c(-c2ccccc2)c1C#N | MAOA | enzyme activity | inhibitor | fluorescence | – | 11.6 |
| NC(Cc1ccc(C(F)(F)[P-](F)(F)(F)(F)F)cc1)C(=O)O (centres unmarked) | PTPN1 | enzyme activity | inhibitor | – | – | 122 |
| CNC(=O)Oc1cccc2c1OC(C)(C)C2 | Acetylcholinesterase | enzyme activity | inhibitor | Ellman | – | 0.073 |
| CCCCOc1ccc(C(=O)CCN2CCCCC2)cc1 | Histamine H2 receptor (HRH2, Homo sapiens, UniProt P25021) | ligand displacement | – | radioligand | – | 3.13 |
| CC[C@H](C)[C@@H]([C@@H](CC(=O)N1CCC[C@H]1[C@H](OC)[C@@H](C)C(=O)N[C@H](C)[C@@H](O)c1ccccc1)OC)N(C)C(=O)[C@@H](NC(=O)[C@H](C(C)C)N(C)C(=O)OCc1ccc(NC(=O)[C@H](C)NC(=O)[C@@H](NC(=O)CCc2cn(CCOCCOCCOCCOCC(=O)NCc3ccc(CN4C(=O)[C@H]5CC(=O)N[C@H](C(=O)O)CC(=O)NCC(=O)N[C@@H](CCCNC(=N)N)C(=O)NC[C@H]4C(=O)N5)cc3)nn2)C(C)C)cc1)C(C)C | Integrin alpha-V/beta-3 | ligand displacement | – | – | – | 0.0362 |
| O=C1C[C@H](c2ccc(O)cc2)Oc2cc(O)ccc21 | MAOA | enzyme activity | inhibitor | – | – | 9.97 |
| COc1cc(Nc2ncc(F)c(Nc3ccc4c(n3)NC(=O)C(C)(C)O4)n2)cc(OC)c1OC | Cathepsin S (CTSS, Homo sapiens, UniProt P25774) | enzyme activity | inhibitor | – | – | 12.6 |
| CCOP(=O)(OCC)Oc1ccc2c(C)c(Cl)c(=O)oc2c1 | Acetylcholinesterase | enzyme activity | inhibitor | Ellman | – | 1.04 |
| O=c1c2ccccc2[se]n1-c1ccccc1 | GSR | enzyme activity | inhibitor | absorbance | – | 21.5 |
| O=C(Nc1ccc([N+](=O)[O-])cc1[N+](=O)[O-])c1ccc2c(c1)OCO2 | MAOA | enzyme activity | inhibitor | – | – | 0.289 |
| O=c1cc(-c2ccc(O)c(O)c2)oc2cc(O[C@@H]3O[C@H](CO)[C@@H](O)[C@H](O)[C@H]3O[C@@H]3O[C@H](CO)[C@@H](O)[C@H](O)[C@H]3O)cc(O)c12 | LDHA | enzyme activity | inhibitor | – | pH 7.4 | 163 |
| CCCc1c(C2CCCCN2CCN2CCOCC2)[nH]c2cc(OC(F)(F)F)ccc12 (centres unmarked) | Plasma membrane ATPase 1 (PMA1, Saccharomyces cerevisiae, UniProt P05030) | ATPase activity | inhibitor | – | – | 26.9 |
| c1ccc(CCCN2CCN(CCOC(c3ccccc3)c3ccccc3)CC2)cc1 | GSR | enzyme activity | inhibitor | absorbance | – | > 100 |
| CNC(=O)Oc1cccc2c1OC(C)(C)O2 | Acetylcholinesterase | enzyme activity | inhibitor | Ellman | – | 0.195 |
